Reference: ChEMBL document CHEMBL5303300, “EUbOPEN Chemogenomics Library - Multiplex” (2023)
Several values for one entry are separate records, joined by “and”; a condition that tells them apart may be missing. Equal entries are not always repeated.

System: HEK-293T
Test: Multiplex assay against HEK293T
Format: toxicity, cell-based
Settings: human, number of replicates 2
Method in brief: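 With compound added, live cells were imaged on a CQ1 microscope at 37°C and 5% CO2; staining with Hoechst33342, BioTracker Green Microtubule Cytoskeleton Dye, MitoTracker Red and Annexin V Alexa Fluor 680 had been done at seeding. The CellPathfinder machine-learning gating scheme split cells into Hoechst high-intensity objects or normal cells, normal cells into healthy, pyknosed or fragmented nuclei, and pyknosed cells into mitotic or apoptotic. The tubulin, mitochondrial-mass and membrane-permeability phenotypes are per cents of healthy-nucleus cells.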

[1] = 12 h, 1 µM, compound concentration 1 uM
[2] = 12 h, 10 µM, compound concentration 10 uM
[3] = 24 h, 1 µM, compound concentration 1 uM
[4] = 24 h, 10 µM, compound concentration 10 uM
[5] = 48 h, 1 µM, compound concentration 1 uM
[6] = 48 h, 10 µM, compound concentration 10 uM

SMILES: CCCNc1ccc2ncc(-c3ccncc3)n2n1
- Population Apoptotic (%) [1]: 56% and 50%
- Population Fragmented Nuclei (%) [1]: 3% and 4%
- Population Healthy Nuclei (%) [1]: 81% and 85%
- Population Hoechst High Intensity Objects (%) [1]: 7% and 8%
- Population Membrane Permeable-Phenotype (%) [1]: 2%
- Population Mitochondria Different-Phenotype (%) [1]: 26% and 15%
- Population Mitotic Cells (%) [1]: 43% and 49%
- Population Normal (%) [1]: 92% and 91%
- Population Pyknosed Nuclei (%) [1]: 14% and 9%
- Population Tubulin-Different-Phenotype (%) [1]: 64% and 54%
- Total Cell Count [1]: 500 and 609
- Population Apoptotic (%) [2]: 55% and 50%
- Population Fragmented Nuclei (%) [2]: 4% and 5%
- Population Healthy Nuclei (%) [2]: 89% and 87%
- Population Hoechst High Intensity Objects (%) [2]: 6% and 5%
- Population Membrane Permeable-Phenotype (%) [2]: 2% and 1%
- Population Mitochondria Different-Phenotype (%) [2]: 32% and 26%
- Population Mitotic Cells (%) [2]: 44% and 50%
- Population Normal (%) [2]: 93% and 94%
- Population Pyknosed Nuclei (%) [2]: 6% and 7%
- Population Tubulin-Different-Phenotype (%) [2]: 62% and 61%
- Total Cell Count [2]: 481 and 583
- Population Apoptotic (%) [3]: 60% and 48%
- Population Fragmented Nuclei (%) [3]: 5% and 7%
- Population Healthy Nuclei (%) [3]: 88% and 86%
- Population Hoechst High Intensity Objects (%) [3]: 11% and 15%
- Population Membrane Permeable-Phenotype (%) [3]: 3% and 2%
- Population Mitochondria Different-Phenotype (%) [3]: 17% and 6%
- Population Mitotic Cells (%) [3]: 39% and 51%
- Population Normal (%) [3]: 88% and 84%
- Population Pyknosed Nuclei (%) [3]: 6%
- Population Tubulin-Different-Phenotype (%) [3]: 47% and 48%
- Total Cell Count [3]: 684 and 692
- Population Apoptotic (%) [4]: 66% and 48%
- Population Fragmented Nuclei (%) [4]: 2% and 4%
- Population Healthy Nuclei (%) [4]: 87%
- Population Hoechst High Intensity Objects (%) [4]: 8% and 9%
- Population Membrane Permeable-Phenotype (%) [4]: 1%
- Population Mitochondria Different-Phenotype (%) [4]: 41% and 35%
- Population Mitotic Cells (%) [4]: 33% and 51%
- Population Normal (%) [4]: 91% and 90%
- Population Pyknosed Nuclei (%) [4]: 9% and 8%
- Population Tubulin-Different-Phenotype (%) [4]: 64% and 66%
- Total Cell Count [4]: 490 and 643
- Population Apoptotic (%) [5]: 52% and 37%
- Population Fragmented Nuclei (%) [5]: 14%
- Population Healthy Nuclei (%) [5]: 80% and 81%
- Population Hoechst High Intensity Objects (%) [5]: 16% and 21%
- Population Membrane Permeable-Phenotype (%) [5]: 3% and 1%
- Population Mitochondria Different-Phenotype (%) [5]: 5% and 6%
- Population Mitotic Cells (%) [5]: 47% and 62%
- Population Normal (%) [5]: 83% and 78%
- Population Pyknosed Nuclei (%) [5]: 4%
- Population Tubulin-Different-Phenotype (%) [5]: 33% and 47%
- Total Cell Count [5]: 935 and 824
- Population Apoptotic (%) [6]: 55% and 68%
- Population Fragmented Nuclei (%) [6]: 4% and 3%
- Population Healthy Nuclei (%) [6]: 82% and 86%
- Population Hoechst High Intensity Objects (%) [6]: 15% and 8%
- Population Membrane Permeable-Phenotype (%) [6]: 2% and 1%
- Population Mitochondria Different-Phenotype (%) [6]: 49% and 55%
- Population Mitotic Cells (%) [6]: 44% and 31%
- Population Normal (%) [6]: 84% and 91%
- Population Pyknosed Nuclei (%) [6]: 13% and 9%
- Population Tubulin-Different-Phenotype (%) [6]: 70% and 66%
- Total Cell Count [6]: 503 and 413

SMILES: CN(C)CCN(Cc1ccc(-c2ccc(CNCCc3ccccc3)cc2)cc1)C(=O)CCC1CCCC1.Cl.Cl
- Population Apoptotic (%) [1]: 45% and 51%
- Population Fragmented Nuclei (%) [1]: 2% and 1%
- Population Healthy Nuclei (%) [1]: 87% and 86%
- Population Hoechst High Intensity Objects (%) [1]: 6% and 3%
- Population Membrane Permeable-Phenotype (%) [1]: 2%
- Population Mitochondria Different-Phenotype (%) [1]: 34% and 33%
- Population Mitotic Cells (%) [1]: 54% and 48%
- Population Normal (%) [1]: 93% and 96%
- Population Pyknosed Nuclei (%) [1]: 9% and 11%
- Population Tubulin-Different-Phenotype (%) [1]: 86% and 78%
- Total Cell Count [1]: 835 and 591
- Population Apoptotic (%) [2]: 61% and 57%
- Population Fragmented Nuclei (%) [2]: 7% and 4%
- Population Healthy Nuclei (%) [2]: 43% and 42%
- Population Hoechst High Intensity Objects (%) [2]: 28% and 30%
- Population Membrane Permeable-Phenotype (%) [2]: 4% and 1%
- Population Mitochondria Different-Phenotype (%) [2]: 72% and 73%
- Population Mitotic Cells (%) [2]: 38% and 42%
- Population Normal (%) [2]: 71% and 69%
- Population Pyknosed Nuclei (%) [2]: 48% and 52%
- Population Tubulin-Different-Phenotype (%) [2]: 93% and 96%
- Total Cell Count [2]: 396 and 358
- Population Apoptotic (%) [3]: 36%
- Population Fragmented Nuclei (%) [3]: 4% and 6%
- Population Healthy Nuclei (%) [3]: 89% and 85%
- Population Hoechst High Intensity Objects (%) [3]: 6% and 5%
- Population Membrane Permeable-Phenotype (%) [3]: 1%
- Population Mitochondria Different-Phenotype (%) [3]: 17% and 21%
- Population Mitotic Cells (%) [3]: 63%
- Population Normal (%) [3]: 93% and 94%
- Population Pyknosed Nuclei (%) [3]: 6% and 7%
- Population Tubulin-Different-Phenotype (%) [3]: 63% and 61%
- Total Cell Count [3]: 1227 and 899
- Population Apoptotic (%) [4]: 73%
- Population Fragmented Nuclei (%) [4]: 5%
- Population Healthy Nuclei (%) [4]: 42% and 36%
- Population Hoechst High Intensity Objects (%) [4]: 31% and 39%
- Population Membrane Permeable-Phenotype (%) [4]: 3% and 1%
- Population Mitochondria Different-Phenotype (%) [4]: 80% and 84%
- Population Mitotic Cells (%) [4]: 26%
- Population Normal (%) [4]: 68% and 60%
- Population Pyknosed Nuclei (%) [4]: 51% and 57%
- Population Tubulin-Different-Phenotype (%) [4]: 89% and 95%
- Total Cell Count [4]: 357 and 312
- Population Apoptotic (%) [5]: 15% and 20%
- Population Fragmented Nuclei (%) [5]: 12% and 9%
- Population Healthy Nuclei (%) [5]: 84% and 86%
- Population Hoechst High Intensity Objects (%) [5]: 8%
- Population Membrane Permeable-Phenotype (%) [5]: 4% and 5%
- Population Mitochondria Different-Phenotype (%) [5]: 0% and 2%
- Population Mitotic Cells (%) [5]: 84% and 79%
- Population Normal (%) [5]: 91%
- Population Pyknosed Nuclei (%) [5]: 3% and 4%
- Population Tubulin-Different-Phenotype (%) [5]: 21% and 25%
- Total Cell Count [5]: 3014 and 1979
- Population Apoptotic (%) [6]: 88% and 79%
- Population Fragmented Nuclei (%) [6]: 9% and 5%
- Population Healthy Nuclei (%) [6]: 30% and 28%
- Population Hoechst High Intensity Objects (%) [6]: 33% and 40%
- Population Membrane Permeable-Phenotype (%) [6]: 1% and 0%
- Population Mitochondria Different-Phenotype (%) [6]: 82% and 91%
- Population Mitotic Cells (%) [6]: 11% and 20%
- Population Normal (%) [6]: 66% and 59%
- Population Pyknosed Nuclei (%) [6]: 60% and 65%
- Population Tubulin-Different-Phenotype (%) [6]: 84% and 93%
- Total Cell Count [6]: 318 and 281
